Screening data from PubChem.
KCNQ1 inh – blocks the human KCNQ1 potassium channel | CHO-K1 KCNQ1, FluxOR thallium flux fluorescence; hits give high values | B-score at 10 µM | AID 2642 | 310,000 tested, 1.3% active | P51787;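 active = compounds whose thallium flux B-score, printed positive for inhibition, exceeds three library SD while starting fluorescence stays within three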;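 also: channel opened by potassium depolarization with thallium stimulus after 20 min compound exposure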
PHOSPHO1 block – blocks human PHOSPHO1 phosphatase activity; inhibition, % at 13.3 µM; recombinant PHOSPHO1, absorbance phosphatase assay; 290,000 tested, 1.1% active; in the data active = inhibition above about 60%
Target sequence (Q8TCT1 whole entry, looked up): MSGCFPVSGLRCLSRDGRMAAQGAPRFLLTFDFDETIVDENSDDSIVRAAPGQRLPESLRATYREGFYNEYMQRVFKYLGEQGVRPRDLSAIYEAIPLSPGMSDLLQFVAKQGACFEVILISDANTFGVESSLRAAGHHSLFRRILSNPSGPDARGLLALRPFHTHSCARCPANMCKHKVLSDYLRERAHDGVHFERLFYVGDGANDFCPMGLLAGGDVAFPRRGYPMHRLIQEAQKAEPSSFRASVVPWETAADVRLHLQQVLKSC
KCNQ1 act – potentiates or activates the human KCNQ1 potassium channel | B-score at 10 µM | CHO-K1 KCNQ1, thallium flux FluxOR fluorescence; hits give high values | AID 2648 | P51787 | 310,000 tested, 0.35% active;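 active = fluorescence ratio B-score, a plate-corrected score, at least three library SD, with initial intensity B-score within 5 SD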
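System: CHO-K1 cells stably expressing KCNQ1 / Medium: assay buffer for compound exposure, DMSO matched across wells / Reagent: thallium- and potassium-containing depolarizing buffer / Compound: one concentration, matched DMSO / Incubation: 20 min compound pretreatment at room temperature / Measured by: kinetic FluxOR fluorescence, 10 s baseline plus 110 s post-stimulus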
KCNK9 block – blocks the human KCNK9 two-pore domain potassium channel; AID 488922; B-score at 10 µM; HEK293 KCNK9, FluxOR thallium flux fluorescence; hits give low values; 310,000 tested, 1.2% active;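 active = ratio B-score over 3 SD below the library mean, with starting fluorescence within 5 SD of its mean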;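 also: negative B-score means less thallium flux so channel inhibition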
Target sequence (Q9NPC2 whole entry, looked up, the tested form may be a part): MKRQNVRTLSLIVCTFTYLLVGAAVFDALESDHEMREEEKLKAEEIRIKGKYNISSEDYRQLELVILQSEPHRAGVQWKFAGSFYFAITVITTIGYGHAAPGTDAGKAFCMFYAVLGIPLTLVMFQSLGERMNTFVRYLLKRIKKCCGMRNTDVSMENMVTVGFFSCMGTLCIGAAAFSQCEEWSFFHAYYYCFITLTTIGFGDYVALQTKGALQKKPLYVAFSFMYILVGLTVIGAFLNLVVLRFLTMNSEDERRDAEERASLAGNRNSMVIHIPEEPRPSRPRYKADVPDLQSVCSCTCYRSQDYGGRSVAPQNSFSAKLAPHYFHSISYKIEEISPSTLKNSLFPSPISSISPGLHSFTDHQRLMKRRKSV
KCNK3 block – human KCNK3 channel inhibition, primary screen; B-score at 10 µM; 340,000 tested, 0.84% active; AID 602410; CHO-KCNK3 thallium flux, FluxOR fluorescence; hits give low values;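 active = B-score under library mean minus 4 SD, starting fluorescence ratio at most library mean plus 5 SD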;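 also: more negative B-score means stronger inhibition of thallium flux through KCNK3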
hERG protect – shields human hERG channel from block by proarrhythmic agents | 310,000 tested, 0.51% active | activation (rescue from dofetilide block), less the hit threshold, % at 10 µM | Q12809 | CHO-hERG, FluxOR thallium flux, dofetilide IC70 present | AID 1511;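 active = activation above the mean of controls blocked by dofetilide plus 5 SD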;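 also: thallium influx through hERG after potassium depolarization seen as dye fluorescence rise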
KCNQ1 inh valid – human KCNQ1 channel inhibition, validation assay | shares compounds with KCNQ1 inh | KCNQ1 cell line, FluxOR thallium flux fluorescence | inhibition, % at 10 µM | 1,600 tested, 93% active | AID 588353;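 active = primary screen active, with duplicate mean exceeding buffer control mean plus 3 SD of buffer wells, cut at about 28% in these data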;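 also: 0% = buffer control ratio and 100% = XE991 inhibitor control ratio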
CHO Tl flux – KCNQ1 inhibitor counter-screen hit in parental CHO cells; shares compounds with KCNQ1 inh; parental CHO-K1, FluxOR thallium flux fluorescence ratio; hits give low values; zero means no signal rise above baseline; fluorescence ratio (Tl flux) at 10 µM; 1,600 tested, 21% active; AID 588366;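 active = mean of duplicate thallium-flux fluorescence ratios in parental host cells more than 5 SD below the buffer control mean, cut at about 0.38 in these data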;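 also: ratio is peak minus minimum fluorescence divided by baseline fluorescence; actives read low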
KCNQ1 APC inh – confirmation of human KCNQ1 potassium channel inhibitors by electrophysiology; shares compounds with KCNQ1 inh; KCNQ1-CHO cells, automated patch clamp current; calls only at 10 µM; 490 tested, 20% active;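 active = KCNQ1 current drop exceeding 3 SD of negative control wells, seen in both duplicate runs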;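 also: steady state current during a 2 s step from -80 to +40 mV; negative values mean current inhibition and positive values mean potentiation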
KCNQ2 inh – selectivity of KCNQ1 inhibitors: inhibition of rat KCNQ2 channel; shares compounds with KCNQ1 inh; KCNQ2 cells, FluxOR thallium flux fluorescence; inhibition, % at 10 µM; 1,600 tested, 71% active;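 active = mean percent inhibition of the KCNQ2 thallium signal more than 5 SD above the buffer-only control wells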;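 also: KCNQ2 expressed in CHO cells; 0% = buffer control wells and 100% = XE-991 inhibitor control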
KCNQ1 KCNE1 spec – human KCNQ1/KCNE1 inhibition in KCNQ1 specificity screen. shares compounds with KCNQ1 inh. KCNQ1/KCNE1 cells, FluxOR thallium flux fluorescence. inhibition, % at 10 µM. 1,600 tested, 77% active. AID 652147;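 active = mean percent inhibition of duplicate wells above the buffer-only control mean plus 3 SD of those controls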;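 also: 0% = buffer only wells and 100% = XE-991 inhibitor control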
* hit, by the source's call; i = inactive; . = no result shown; + = active, no number. Sampled rows, rich in hits. Any-hit rate of the full collection: about 4%.

SMILES	KCNQ1 inh	PHOSPHO1 block	KCNQ1 act	KCNK9 block	KCNK3 block	hERG protect	KCNQ1 inh valid	CHO Tl flux	KCNQ2 inh	KCNQ1 KCNE1 spec	others
Cc1sc(NC(=O)c2cc(-c3ccccc3)nc3ccccc23)c(C(N)=O)c1C	6*	-6.4	i	i	i	-6.2	97.0*	0.464	100.3%*	140.0%*	KCNQ1 APC inh=i
Cc1ccc(CNCC(O)(c2ccccc2)c2ccc(Cl)cc2)cc1 (stereo unspecified)	6*	45.6	i	i	i	-33.7	116.0*	0.424	92.3%*	42.0%*	KCNQ1 APC inh=i
COc1nc(-c2ccccc2)cc(-c2ccc(OC)c(OC)c2)n1	7*	0.9	i	i	i	-16.9	119.0*	0.386	110.3%*	131.0%*	KCNQ1 APC inh=i
O=S(=O)(c1ccc(N=C2NN=C(c3cc(F)ccc3F)CS2)cc1)N1CCOCC1	.	4.7	.	.	i	.	.	.	.	.
CN(c1cccc(NC(=O)Nc2cccc(Cl)c2)c1)S(C)(=O)=O	16*	22.1	i	i	i	-16.6	93.0*	0.466	122.7%*	82.5%*
COc1cc(-c2cc(C(=O)Nc3ccc(O)cc3)c3ccccc3n2)cc(OC)c1OC	i	23.7	i	i	i	-14.9	.	.	.	.
CC(C)(C)c1cc(N)n2nc(C(C)(C)C)cc2n1	11*	20.3	i	i	i	-4.2	96.5*	0.458	i	122.5%*	KCNQ1 APC inh=+
Cc1ccc2c(c1)N(C(C)C(=O)NCc1ccccn1)C(=O)CO2 (stereo unspecified)	i	15.9	i	i	i	-14.1	.	.	.	.
Cc1ccc(S(=O)(=O)c2cc3c(=O)n4ccccc4nc3n(CCc3ccccc3)c2=N)cc1	6*	32.5	i	i	i	-6.3	100.5*	0.36*	118.0%*	140.5%*
CC(=O)Nc1ccc(C2Nc3cc(C)c(C)cc3NC3=C2C(=O)CC(C)(C)C3)cc1 (stereo unspecified)	i	13.8	i	i	i	-3.9	.	.	.	.
c1ccc2c(c1)OCCOCCOCCOCCOCCOc1ccccc1OCCOCCOCCO2	8*	-3.4	i	i	i	-23.4	80.0*	0.496	64.3%*	60.5%*
Cc1cc(C(F)(F)F)nc(NCc2ccc(F)cc2)n1	i	4.6	i	i	i	-8.3	.	.	.	.
Cc1c(C(=O)NN)nc2ccccn12	i	-11.2	i	i	i	-6.5	.	.	.	.
Cc1cccc(NC(=O)c2ccc(C3SCC(=O)N3CCc3ccccc3)cc2)c1 (stereo unspecified)	7*	-32.4	i	i	i	-19.8	99.0*	0.43	108.7%*	82.5%*	KCNQ1 APC inh=i
CC1Sc2ccc(S(=O)(=O)N3CCC(C(=O)Nc4ccc(Cl)cc4)CC3)cc2NC1=O (stereo unspecified)	11*	43.5	i	i	i	-20.9	144.5*	0.378*	104.0%*	167.5%*
OCCN1CCOCCOc2ccccc2OCCOCC1	i	.	i	i	i	-4.9	.	.	.	.
Cc1ccc(CNC(=S)NC2CCC(C(C)(C)C)CC2)cc1 (stereo unspecified)	13*	12.6	i	i	i	-19.3	108.5*	0.454	83.7%*	80.0%*	KCNQ1 APC inh=i
Nc1ccc2nc(-c3ccccc3)c(-c3ccccc3)nc2c1	15*	43.5	i	i	i	-28.5	148.0*	0.212*	i	i
c1ccc(Nc2nc(-c3ccccn3)cs2)cc1	i	43.1	i	i	i	-22.6	.	.	.	.
COc1ccc(-c2cn[nH]c2-c2ccc(OCc3ccccc3)cc2O)cc1	7*	21.9	i	-6.73*	i	-8.7	107.0*	0.426	91.3%*	129.5%*	KCNQ1 APC inh=i
CC(=O)c1ccccc1NC(=O)CSc1nc2ccccc2c(=O)n1CCCN1CCOCC1	.	.	.	.	i	.	.	.	.	.
O=C1CCN(Cc2ccccc2)C=C1c1ccc(C(F)(F)F)cc1	.	.	.	.	i	.	.	.	.	.
O=C(c1ccc2c(c1)OCO2)C1CCCN(Cc2cccc(C(F)(F)F)c2)C1 (stereo unspecified)	7*	7.7	i	i	i	-5.6	88.0*	0.431	96.0%*	97.0%*	KCNQ1 APC inh=i
O=C(O)c1ccc(C=NNC(=O)c2ccccc2NS(=O)(=O)c2cccs2)cc1	.	.	.	.	i	.	.	.	.	.
CCOC(=O)C1=C(O)c2ccccc2C(=O)/C1=C\c1ccc(C)cc1	.	12.3	.	.	i	.	.	.	.	.
SMILES	KCNQ1 inh	PHOSPHO1 block	KCNQ1 act	KCNK9 block	KCNK3 block	hERG protect	KCNQ1 inh valid	CHO Tl flux	KCNQ2 inh	KCNQ1 KCNE1 spec	others
O=C(O)COc1c(-c2ccco2)oc2ccccc2c1=O	i	-21.8	i	i	i	-6.8	.	.	.	.
CCOc1ccccc1N1CCN(S(=O)(=O)c2ccc3c4c(cccc24)C(=O)N3)CC1	7*	-40.4	i	i	i	-7.4	69.0*	0.495	i	79.0%*
O=C(NCC1CCN(C(=O)c2ccc([N+](=O)[O-])cc2)CC1)C(=O)Nc1ccccc1	i	2.0	i	i	i	-4.9	.	.	.	.
O=C(NNC(=O)c1nn(-c2ccc(F)cc2)ccc1=O)c1ccccc1Cl	i	16.6	i	i	i	-8.4	.	.	.	.
CCCCOc1ccc(Cc2c(Cl)nc(SC)nc2N2CCOCC2)cc1	7*	3.2	i	i	i	-20.7	63.0*	0.391	102.0%*	68.0%*
COc1ccc(CC(=O)N2CCN(c3cccc(C)c3C)CC2)cc1	i	-2.7	i	i	i	-9.4	.	.	.	.
O=C(Nc1ccncc1)Nc1cccc(Cl)c1	7*	41.4	i	i	i	-22.5	52.5*	0.481	i	46.0%*
FC(F)(F)Sc1ccc(NC(=S)NCc2ccccc2)cc1	7*	15.0	i	i	i	-10.1	77.5*	0.508	i	i
CCCCNc1cc(C)nc(NCc2ccccc2)n1	10*	20.8	i	i	i	-19.8	96.0*	0.386	i	77.0%*	KCNQ1 APC inh=+
